Assay results: PubChem BioAssay AID1019 (Sanford-Burnham Center for Chemical Genomics, 2008)
The whole screen tested about 190,000 compounds, of which fewer than 10 were called active.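 The calls were made as follows: active = over 50% inhibition of intestinal alkaline phosphatase at 20 µM in the single-dose screen; inactive = the rest.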 These entries were drawn from the full list.

The molecules below were run on alkaline phosphatase, intestinal [Bos taurus] (assay: bovine intestinal alkaline phosphatase inhibitors, primary screen, selectivity assay for TNAP inhibitor project, biochemical, bovine IAP, CDP-star luminescence (AID 1019)). Conditions: purified bovine IAP, 30 min, at 20 µM, stronger effect = higher value.
Summary of the method: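 Incubation: 30 min reaction at room temperature / Material: purified bovine intestinal alkaline phosphatase (IAP) enzyme / Input: enzyme at 1/65,000,000 dilution / Dosing: 20 µM single dose / Signal: CDP-star luminescence signal / Reagent: CDP-star chemiluminescent phosphatase substrate, 30 µM final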
In the case of `CCCC(=O)OCC(=O)Nc1cc(Cl)ccc1[N+](=O)[O-]`, the inhibition was 12.7% (inactive). For `O=C(COC(=O)CC1CC2CCC1C2)NC(=O)NC1CCCC1` (centres undefined), the inhibition was -11.4% (inactive). In the case of `COC(=O)c1ccc(NC(=S)Nc2cccc(C)n2)cc1`, the inhibition was 0.2% (inactive). In the case of `COc1ccccc1NC(=O)c1cc(Cl)nnc1Cl`, the inhibition was -4% (inactive). For `O=C(CCc1ccc(S(=O)(=O)N2CCOCC2)cc1)NN=C1CCCCCCC1`, the inhibition was 5% (inactive). With `O=C(COC(=O)CCCNC(=O)c1ccc(Cl)cc1)Nc1cc(Cl)ccc1Cl` the inhibition was 33.8% (inactive). With `COc1cccc(/C=N/NC(=O)CNC(=O)c2ccc(S(=O)(=O)N3CCOCC3)cc2)c1OC` the inhibition was 16.1% (inactive). In the case of `CS(=O)(=O)Nc1ccc(C2=NN(S(C)(=O)=O)C(c3cccs3)C2)cc1` (centres undefined), the inhibition was -11% (inactive). `O=C(COC(=O)c1ccc(O)cc1)Nc1nccs1` was tested, and the inhibition was -1.9% (inactive). In the case of `COc1ccc(C(=O)NC2(C(F)(F)F)NC(=O)N(CCCc3ccccc3)C2=O)c(OC)c1OC` (centres undefined), the inhibition was -13% (inactive). For `CCCCC1N2CC3([N+](=O)[O-])CN1CC([N+](=O)[O-])(C2)C3(C)C` (centres undefined), the inhibition was 3.9% (inactive). With `Cc1cc(F)ccc1S(=O)(=O)N1CCCOC1CNC(=O)C(=O)NCCC1=CCCCC1` (centres undefined) the inhibition was 6.4% (inactive). In the case of `CC(C)=C1C2CCC1C1C(=O)N(NC(=O)c3ccco3)C(=O)C21` (centres undefined), the inhibition was 41.2% (inactive). For `Cc1csc(NC(=O)CSc2ccc(-c3ccc(F)cc3)nn2)n1`, the inhibition was -3.9% (inactive). `CN(CC(=O)NCCc1ccccc1)S(=O)(=O)c1cnc[nH]1` was tested, and the inhibition was 5.2% (inactive). With `O=S1(=O)CCC(NC(=S)SCc2ccccc2Br)C1` (centres undefined) the inhibition was 23.3% (inactive). `CCCCNC(=O)CCn1c(=O)c2ccccc2n(Cc2cc(C)ccc2C)c1=O` was tested, and the inhibition was 15.7% (inactive). With `NC(=O)C1=C[C@H](c2csc3ccccc23)C[C@H](OCc2ccc(CO)cc2)O1` the inhibition was -16.7% (inactive). In the case of `S=C(NC1CCCCC1)NN1CCOCC1`, the inhibition was -0.1% (inactive). `COc1ccccc1NC(=O)CCSc1nnc(-c2ccc(O)cc2)o1` was tested, and the inhibition was 3.5% (inactive). With `Nc1cccc(CCc2nc3ccccc3[nH]2)c1` the inhibition was 12% (inactive). With `O=[N+]([O-])c1ccc(NCCCO)c(C(F)(F)F)c1` the inhibition was -0.5% (inactive). With `CC(C)c1nc2sc3c(c2c(=O)n1N)CC(C)(C)OC3` the inhibition was -5% (inactive). With `O=C(Nc1cccc(C(F)(F)F)c1)c1cnccn1` the inhibition was 5.6% (inactive). With `COc1ccc(OCCCn2cccc2/C=C2/C(=N)N3OC(C)=CC3=NC2=O)cc1` the inhibition was 13.7% (inactive). With `CCOC12CC(C)(C)CC(C)(CC3=C1C(=O)CC(C)(C)C3)C2` (centres undefined) the inhibition was -12.4% (inactive). With `Cn1c(CCCOc2ccc(Cl)cc2Cl)n[nH]c1=S` the inhibition was 25.8% (inactive). `CCCCN(CC)C(=S)Nc1ccc2nc3n(c(=O)c2c1)CCCCC3` was tested, and the inhibition was -16.6% (inactive). In the case of `O=C(CCc1ccccc1)NCCc1cccs1`, the inhibition was 1.2% (inactive). `O=C(NN1C(=O)C2C3C=CC(O3)C2C1=O)c1ccccc1` (centres undefined) was tested, and the inhibition was -0.3% (inactive). For `CN(C(=O)CSc1nnc(-c2c[nH]c3ccccc23)o1)C1CCS(=O)(=O)C1` (centres undefined), the inhibition was -2.2% (inactive). With `CCc1cccc2c(=O)c(C(=O)NCCCOC)c[nH]c12` the inhibition was -5.7% (inactive). With `COc1ccc(CCNC(=O)COC(=O)Cc2cc(OC)c(OC)c(OC)c2)cc1` the inhibition was -4.1% (inactive). In the case of `O=c1cc(CN2CCN(S(=O)(=O)/C=C/c3ccccc3)CC2)c2ccc(O)cc2o1`, the inhibition was 1.7% (inactive). `Cc1cccc(N2CCN(C(=O)/C=C/c3ccco3)CC2)c1C` was tested, and the inhibition was 6.3% (inactive). In the case of `CCCCn1nc(C(=O)OCC(=O)Nc2sccc2C(N)=O)c2ccccc2c1=O`, the inhibition was -0.9% (inactive). For `COc1ccnc(Oc2ccccc2)n1`, the inhibition was -11% (inactive). In the case of `O=C1CCCC(O)=C1N=Nc1ccc2ncsc2c1`, the inhibition was 6.3% (inactive). For `O=C(C1=C[C@H](c2ccc(C(F)(F)F)cc2)C[C@H](OCc2ccc(CO)cc2)O1)N1CCN(Cc2ccccc2)CC1`, the inhibition was -12.1% (inactive). `COC(=O)c1sc(N)c(C(=O)OC)c1COC(=O)CNS(=O)(=O)c1ccc(C)cc1` was tested, and the inhibition was 11.4% (inactive). `CN(c1ccccc1)S(=O)(=O)c1cc(C(=O)OCC(=O)N2CCN(C(=O)c3ccco3)CC2)ccc1Cl` was tested, and the inhibition was -7.4% (inactive). For `C=CCNC(=S)N1CCN(CCN=Cc2c(C)[nH]n(-c3ccc([N+](=O)[O-])cc3)c2=O)CC1`, the inhibition was -6.4% (inactive). `CCC(C)N(C)C1CCN(C(=S)Nc2ccc(OC)cc2)CC1` (centres undefined) was tested, and the inhibition was -6.9% (inactive). For `CCC(C)NC(=O)Cn1nc(C(F)(F)F)c2c1CCC2` (centres undefined), the inhibition was -10.6% (inactive). With `CCOc1ccc(-c2n[nH]c(C)c2-c2ccccn2)c(O)c1` the inhibition was -27.5% (inactive). `O=C(c1cc(Cl)cc(Cl)c1)N1CCC(=O)N(C(COCc2ccccc2)Cc2ccccc2)CC1` (centres undefined) was tested, and the inhibition was -2.4% (inactive). `COc1ccc(Cn2c(=O)cc(C)[nH]c2=S)cc1` was tested, and the inhibition was 9.8% (inactive). In the case of `Cc1ccc(Cl)cc1NC(=O)COC(=O)CC(C)(C)C`, the inhibition was -16% (inactive). In the case of `CCc1ccc(N2CC(O)=C(c3nc4ccccc4c(=O)[nH]3)C2=N)cc1`, the inhibition was -19.9% (inactive). With `CC(C)c1cc(NCc2ccccn2)n2c(nc3ccccc32)c1C#N` the inhibition was -20.8% (inactive). `CC(C)[C@@H]1NC(=O)c2cc([N+](=O)[O-])cc(I)c2NCCC[C@@H](C(=O)NC(CC(=O)O)C(N)=O)NC(=O)[C@H](CO)NC1=O` (some centres undefined) was tested, and the inhibition was 6.3% (inactive). For `Cc1ccc(-c2ccc(/C=N/NC(=O)CN3CCOCC3)o2)cc1[N+](=O)[O-]`, the inhibition was -0.9% (inactive). `C/C(=N\NC(=O)C(N)=O)c1ccc2c(c1)OCCO2` was tested, and the inhibition was -4.3% (inactive). With `Cc1ccc(NC(=O)c2cccnc2C(=O)Nc2ccc(C)cc2)cc1` the inhibition was -4.3% (inactive). For `Cc1ccc(CN2CCN(Cc3cccc(C)n3)CC2CCO)cc1` (centres undefined), the inhibition was -23.9% (inactive). In the case of `CCN(CC)c1ccc(C(=O)c2cnc(/N=C/N(C)C)s2)cc1`, the inhibition was 11.8% (inactive). For `CC(C)CNC(=O)C(=O)Nc1ccc(N(C)C)cc1`, the inhibition was -7.9% (inactive). In the case of `O=C(CSc1nnc(-c2ccc([N+](=O)[O-])cc2)o1)Nc1ccccn1`, the inhibition was -24.6% (inactive). With `CCO[C@@H]1OC(C(N)=O)=C[C@H](c2ccc(Br)cc2)[C@H]1CCCO` the inhibition was -2% (inactive).
